In publication PMC11482445 (Journal of neurochemistry, 2024):
Where two headings read alike, the source gives them in different places.

Legend:
[1] = humans, 24h after oral administration of ^14C-labeled 4AP; cited from earlier work
CYP2E1 [2] = settings: humans, DSF treatment; cited from earlier work
CYP2E1 [3] = settings: in vitro competition assay; cited from earlier work
[4] = cited from earlier work
[5] = assay type: in vivo, mice
[6] = cited from earlier work; remark: listed apart in the source
[7] = assay type: in vivo, mice; remark: listed apart in the source
Procedure, shortened: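 Mice (isoflurane-anesthetized or awake) given IV tracer (>99% radiochemical purity, in 95% 20 mM sodium phosphate pH 8.0/5% EtOH); euthanized 35 min later. Brain homogenized in 0.4 N HClO4 (~1:2 w/v) by 30 s ultrasonication at 4 °C, spun 21,000 RCF, 8 °C, 7 min. Plasma and pH-neutralized supernatant passed through 10K filter, then radio-HPLC on C18 with 10 mM NH4HCO3 pH 8.0/MeCN (96:4). Samples kept on ice. Percent parent fraction reported.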

[8] = not told; cited from earlier work

Nc1ccncc1 [4AP, 4-aminopyridine]
radioactive species recovered in urine corresponding to the unchanged drug [1]: ~ 90%

CCN(CC)C(=S)SSC(=S)N(CC)CC [DSF, disulfiram]
prevention of clinical isoflurane metabolism (CYP2E1 [2]): 80–90%

Nc1ccncc1F [3F4AP, 3-fluoro-4-aminopyrdine]
affinity of CYP2E1 relative to the affinity for 4AP (CYP2E1 [3]): 50 times

Nc1ccncc1[18F] [[^18F]3F4AP, 3-[^18F]fluoro-4-aminopyridine]
brain uptake SUV at 4 min ([4]; NHPs, brain, 4 min): > 3 | parent fraction (metabolic stability) ([4]; NHPs, up to 2h post-injection): > 90% | brain SUV 90 min post-injection ([4]; anesthetized NHPs, brain TAC, Fig. 3A): ~ 1.50 | SUV90 min-WB (NHP) ([4]; anesthetized NHPs, whole blood, 90 min): 0.946 | SUV35 min-br (awk mice) ([5]; brain, 35 min post-injection, IV, awake mice, n = 20, mean ± SEM): 0.28 ± 0.04 | WB and brain SUV values, awake vs anesthetized mice ([5]; euthanized at 60 sec (1 min) post-tracer injection, Fig. S1): no significant differences | SUV35 min-WB (awk mice) ([5]; whole blood, 35 min post-injection, IV, awake mice, mean ± SEM): 0.51 ± 0.05 | SUV35 min-WB (iso mice) ([5]; whole blood, 35 min post-injection, IV, isoflurane-anesthetized mice, mean ± SEM): 0.66 ± 0.08 | brain SUV 90 min post-injection ([6]; awake humans, brain TAC, Fig. 3A): 0.54 | SUV90 min-WB (human) ([6]; awake humans, whole blood, 90 min): 0.87 | parent remaining in blood ([6]; humans, 1h post-injection): less than 50% | percent parent fraction in brain (%PFawk-br) ([7]; brain, awake mice, 35 min post-tracer, n = 8, mean ± SEM): 80.3 ± 2.7% | proportion of radiometabolites in the brain, anesthetized mice ([7]; brain, isoflurane-anesthetized mice, 35 min): 1.6% | percent parent fraction in brain (%PFiso-br) ([7]; brain, isoflurane-anesthetized mice, 35 min post-tracer, n = 5, mean ± SEM): 98.4 ± 0.2% | concentration of metabolites in plasma, awake mice ([7]; plasma, awake mice, 35 min): 82.3% | percent parent fraction in plasma (%PFawk-pl) ([7]; plasma, awake mice, 35 min post-tracer, n = 11, mean ± SEM): 17.7 ± 1.7% | concentration of metabolites in plasma, anesthetized mice ([7]; plasma, isoflurane-anesthetized mice, 35 min): 25.2% | percent parent fraction in plasma (%PFiso-pl) ([7]; plasma, isoflurane-anesthetized mice, 35 min post-tracer, n = 10, mean ± SEM): 74.8 ± 1.6%

Nc1cc[n+]([O-])cc1F [3F4AP N-oxide]
permeability across an artificial brain membrane [8]: low permeability

Nc1c(O)cncc1F [5-hydroxy-3F4AP]
permeability across an artificial brain membrane [8]: low permeability
